In the library only some 4% were active in any assay of this set; here they are far more common.
CHOP inh – CHOP inhibition in unfolded protein response; CHO-K1 CHOP-promoter luciferase, tunicamycin-induced, 15-18 h; inhibition, % at 10 µM; actives 3.8% (n = 220,000);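 active means compounds that reduced the stress-induced luciferase reporter signal by more than about 70% of percent inhibition, limit read from the data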;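 further: 0% = tunicamycin plus vehicle and 100% = wells without tunicamycin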
S1P3 antagonist – blocks the human S1P3 receptor; inhibition, % at 4.98 µM; actives 0.27% (n = 170,000); AID 485; CHO S1P3 NFAT-BLA reporter, FRET fluorescence, antagonist mode;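 active means inhibition above the plate cutoff, the mean inhibition of test wells on that plate plus 3 SD, cut at about 28% in these data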;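 further: cells challenged with S1P at its EC80 of 0.8 µM; blue over green emission ratio from cleaved BLA substrate after 4 h stimulation; 0% = S1P-stimulated wells and 100% = unstimulated DMSO-only wells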
Target sequence (Q99500 whole entry, looked up): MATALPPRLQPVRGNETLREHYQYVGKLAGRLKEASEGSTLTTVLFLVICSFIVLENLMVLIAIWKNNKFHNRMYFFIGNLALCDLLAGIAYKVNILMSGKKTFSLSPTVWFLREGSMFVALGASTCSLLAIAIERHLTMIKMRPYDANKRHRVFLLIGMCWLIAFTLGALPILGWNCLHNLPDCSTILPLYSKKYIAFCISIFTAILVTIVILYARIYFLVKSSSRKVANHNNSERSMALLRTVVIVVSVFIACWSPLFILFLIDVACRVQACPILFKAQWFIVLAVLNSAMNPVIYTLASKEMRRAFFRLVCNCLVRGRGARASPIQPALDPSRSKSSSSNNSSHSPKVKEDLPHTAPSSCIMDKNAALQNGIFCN
Mdm2 ligase inh – Mdm2 E3 ligase (human) inhibition. Q00987. cell-based MDM2 ubiquitination luciferase reporter, 2 h; 0 = plate control, 100 = twice control, blank-subtracted. signal enhancement, % at 5 µM. actives 0.11% (n = 210,000);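 active means signal enhancement of 30% or more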;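 further: luminescence tracks abundance of the self-degrading MDM2-luciferase fusion protein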
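System: stable MDM2–luciferase fusion reporter cells / Input: 2000 cells seeded into each well / Schedule: 4 h settle plus 2 h compound, 37 °C / Compound: single-point 5 µM / Buffer or medium: cells held in DMEM / Benchmarks: control and blank well means / Evaluation: percent signal gain over controls, blank-subtracted / Measured by: luciferase luminescence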
Hsp70 activator – Hsp70 transcriptional activation, primary screen. HeLa Hsp70 promoter luciferase reporter, luminescence; scaled: vehicle 0, proteasome-inhibitor control 100%. activation, % at 10 µM. actives 0.04% (n = 200,000). AID 1203;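 active means activation above the mean across all tested compounds plus 3 SD, cutoff set per campaign, cut at about 5.5% in these data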;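 further: 100% = MG132 at 30 µM as the positive control and 0% = DMSO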
* = called active by the depositor.

What do the screens show for `O=C(NNc1ccccc1[N+](=O)[O-])Nc1ccccc1`?
CHOP inh: 38; Mdm2 ligase inh: -21; Hsp70 activator: 0

Results for CCOc1ccccc1-n1c(SCC(=O)Nc2ccc(CC)cc2)nc2n[nH]c(C)c2c1=N ?
CHOP inh: 96*; S1P3 antagonist: 4; Mdm2 ligase inh: -5; Hsp70 activator: 0

What do the screens show for `Cc1cc(C)cc(OCC(=O)N2N=C(c3cccnc3)CC2(O)C(F)(F)F)c1` (configuration not stated)?
CHOP inh: 7; S1P3 antagonist: 5; Mdm2 ligase inh: -3; Hsp70 activator: -1

Results for Cc1cc(C)c2oc(-c3cccc(NC(=O)c4ccc(F)cc4)c3)nc2c1 ?
CHOP inh: 91*; Mdm2 ligase inh: -1; Hsp70 activator: 0

How did CC(C)COP(=O)(OCC(C)C)C(Nc1ccccc1)c1ccccc1 (configuration not stated) do in these assays?
CHOP inh: -1; S1P3 antagonist: 17; Mdm2 ligase inh: -14

Results for O=C(c1ccccc1)c1nn(-c2ccccc2)c(=O)cc1C(F)(F)F ?
CHOP inh: 24; Mdm2 ligase inh: -5; Hsp70 activator: -1

Results for CCOC(=O)c1c(N)nn(C(=O)C(C)(C)C)c1-c1ccccc1 ?
CHOP inh: 94*; S1P3 antagonist: -5; Mdm2 ligase inh: -1; Hsp70 activator: 0

What do the screens show for `Cc1cc(C(=O)NC(C)c2ccc3c(c2)OCO3)cs1` (configuration not stated)?
CHOP inh: 74*; S1P3 antagonist: 13; Mdm2 ligase inh: -6; Hsp70 activator: 0

What do the screens show for `CCOC(=O)C1=C(C)n2c(s/c(=C3\C(=O)Nc4ccccc43)c2=O)=NC1c1ccc(OC)cc1` (configuration not stated)?
CHOP inh: 78*; S1P3 antagonist: -31; Mdm2 ligase inh: -9; Hsp70 activator: 0

What do the screens show for `CCc1cc[n+](C2=C([O-])c3ccccc3C(=O)/C2=N\S(=O)(=O)c2cccs2)cc1`?
CHOP inh: -25; S1P3 antagonist: 2; Mdm2 ligase inh: -14; Hsp70 activator: 0

What do the screens show for `O=S(=O)(c1ccc(Cl)s1)N1CCN(Cc2ccccc2)CC1`?
CHOP inh: 81*; S1P3 antagonist: -6; Mdm2 ligase inh: 13; Hsp70 activator: 0

How did CCOc1ccc(Cn2c3ccc(OC)cc3c3nc4ccccc4nc32)cc1OC do in these assays?
CHOP inh: 88*; S1P3 antagonist: 8; Mdm2 ligase inh: -9; Hsp70 activator: 0

How did O=C(Nc1ccc(Cl)cc1)Nc1ccc(N2CCOCC2)cc1 do in these assays?
CHOP inh: 24; S1P3 antagonist: 11; Mdm2 ligase inh: -9; Hsp70 activator: 0

Results for COc1ccccc1N=Cc1c(C)c(C#N)c2[nH]c3ccccc3n2c1=O ?
CHOP inh: 84*; S1P3 antagonist: -1; Mdm2 ligase inh: -6; Hsp70 activator: 0

How did CCOC(=O)c1c(NC(=O)CN2CCN(C(=O)c3ccco3)CC2)sc2c1CCCC2 do in these assays?
CHOP inh: 86*; Mdm2 ligase inh: 7; Hsp70 activator: 0

How did COc1ccc(CN2CCNC(=O)C2CC(=O)NCCCn2cccn2)c(OC)c1 (configuration not stated) do in these assays?
CHOP inh: -3; S1P3 antagonist: -12; Mdm2 ligase inh: 5; Hsp70 activator: 0

How did CC(C)(C)C(=O)N(CCN(C(=O)C(C)(C)C)c1ccccc1)c1ccccc1 do in these assays?
CHOP inh: 78*; Mdm2 ligase inh: -3; Hsp70 activator: 0

What do the screens show for `Cc1ccc(NC(=O)C2CCCN(C(=O)c3ccc(Cl)cc3)C2)cc1S(=O)(=O)N1CCOCC1` (configuration not stated)?
CHOP inh: 11; S1P3 antagonist: -13; Mdm2 ligase inh: -7; Hsp70 activator: 0

What do the screens show for `c1cnc(N2CCN(c3ncnc4c3oc3ccccc34)CC2)nc1`?
S1P3 antagonist: 12

What do the screens show for `CC(C)c1nc(SCC(=O)N2CCN(c3ccccc3)CC2)c2c(=O)n(C)c(=O)n(C)c2n1`?
CHOP inh: 70*; S1P3 antagonist: -4; Mdm2 ligase inh: -7; Hsp70 activator: 0

How did Cc1ccc(C)c(S(=O)(=O)NC(C)C(=O)Nc2ccc(-c3nc4ccccc4s3)cc2)c1 (configuration not stated) do in these assays?
CHOP inh: 80*; Mdm2 ligase inh: -8; Hsp70 activator: 0

What do the screens show for `N#Cc1ccc(Cl)cc1NC(=O)CSc1nc2nc(-c3cccs3)cc(C(F)(F)F)c2c(=O)[nH]1`?
CHOP inh: 5; S1P3 antagonist: 1; Mdm2 ligase inh: -18

How did COc1cc(/C=C/C(=O)OCC(=O)c2c(N)n(C)c(=O)n(C)c2=O)ccc1OCC#N do in these assays?
CHOP inh: 8; S1P3 antagonist: -2; Mdm2 ligase inh: -12; Hsp70 activator: 0

Results for Clc1cc(Br)ccc1OCCOCCOc1cccc2cccnc12 ?
CHOP inh: 71*; Mdm2 ligase inh: 18; Hsp70 activator: 0

How did O=S(=O)(NCCSc1ccc(Cl)cc1)c1ccc(F)cc1 do in these assays?
CHOP inh: 71*; Mdm2 ligase inh: -4; Hsp70 activator: 0

How did Cn1c(=O)n(C)c2cc(NS(=O)(=O)c3cccs3)ccc21 do in these assays?
CHOP inh: -5; S1P3 antagonist: -7; Mdm2 ligase inh: 3; Hsp70 activator: 0

Results for N#Cc1c(/N=C/c2cccs2)sc2c1CCCCC2 ?
CHOP inh: 36; S1P3 antagonist: 57*; Mdm2 ligase inh: -15; Hsp70 activator: 0

Results for C=CCN1C(=O)/C(=C2/Sc3ccc(OC)cc3N2C)SC1=NCc1ccccc1 ?
CHOP inh: -1; S1P3 antagonist: 12; Mdm2 ligase inh: -21; Hsp70 activator: 0

Results for Cc1cc(C(=O)CSc2nnc3ccccn23)c(C)n1-c1ccccc1 ?
CHOP inh: 73*; S1P3 antagonist: -11; Mdm2 ligase inh: -84; Hsp70 activator: -1

How did CCOC(=O)C1=C(C)N=c2s/c(=C3/C(=O)Nc4ccccc43)c(=O)n2C1c1ccc(C)cc1 (configuration not stated) do in these assays?
CHOP inh: 47; Mdm2 ligase inh: -8; Hsp70 activator: 0

How did Cc1oc(-c2cccc(F)c2)nc1CN1CCCCC1CCc1ccccn1 (configuration not stated) do in these assays?
CHOP inh: -2; S1P3 antagonist: 2; Mdm2 ligase inh: 2; Hsp70 activator: 0

How did CCC(C)C(NC(=O)c1ccccc1NC(=O)c1ccc(OC)cc1)C(=O)NCc1ccco1 (configuration not stated) do in these assays?
CHOP inh: 71*; S1P3 antagonist: 8; Mdm2 ligase inh: -19; Hsp70 activator: 0

What do the screens show for `COc1ccc(CCn2c(SCC(=O)Nc3cc(C)on3)nc3ccccc3c2=O)cc1OC`?
CHOP inh: 57; S1P3 antagonist: 4; Mdm2 ligase inh: -17; Hsp70 activator: 0

How did CCOC(=O)c1ccccc1NC(=S)N1CCC(N2CCCCC2)CC1 do in these assays?
CHOP inh: 17; S1P3 antagonist: -1; Mdm2 ligase inh: 15; Hsp70 activator: 0

Results for Oc1c(CN2CCN(c3ccccc3)CC2)cc(Br)c2cccnc12 ?
CHOP inh: 89*; S1P3 antagonist: -3

Assay outcomes (PubChem BioAssay)
